Test results as given in ChEMBL document CHEMBL3272254, “Inhibition of squalene synthetase by farnesyl pyrophosphate analogues” (J Med Chem, 1977).
Activity calls are given as the source filed them. No cut-off for these calls is given here.

Columns and labels:
[1] = molecular target: T1, Squalene synthase ERG9 (Saccharomyces cerevisiae (strain ATCC 204508 / S288c) (Baker's yeast)) (UniProt P29704); assay: Competitive inhibition of Baker's yeast squalene synthetase using [1-3H]farnesyl pyrophosphate as substrate by Lineweaver-Burk graphic analysis
T1 sequence (whole entry): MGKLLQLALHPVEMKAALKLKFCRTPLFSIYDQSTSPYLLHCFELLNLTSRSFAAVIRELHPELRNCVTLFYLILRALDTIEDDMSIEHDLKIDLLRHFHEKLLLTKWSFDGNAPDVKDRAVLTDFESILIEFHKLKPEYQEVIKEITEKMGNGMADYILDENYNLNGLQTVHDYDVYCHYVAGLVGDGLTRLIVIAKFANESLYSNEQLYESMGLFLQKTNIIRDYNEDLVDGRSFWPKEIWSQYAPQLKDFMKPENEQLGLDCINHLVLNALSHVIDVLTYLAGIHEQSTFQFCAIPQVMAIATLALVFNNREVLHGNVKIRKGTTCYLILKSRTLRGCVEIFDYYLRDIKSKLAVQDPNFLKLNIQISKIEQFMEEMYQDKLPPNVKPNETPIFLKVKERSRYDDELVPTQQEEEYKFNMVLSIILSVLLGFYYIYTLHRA
Procedure, shortened: (§1)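 Enzyme: yeast […] from sonicated baker's yeast, high-speed supernatant precipitated at 30–55% ammonium sulfate, dialyzed in 100 mM K phosphate pH 7.0 with 20 mM 2-mercaptoethanol. Assay in 1 ml at 37 °C, started with enzyme (1.34 mg/ml protein): [1-3H]FPP 1–10 µM, 10 mM MgCl2, 1.6 mM NADPH, 50 mM K phosphate pH 7.5. Squalene recovered by minicolumn and scintillation counted. Each point done in at least two independent experiments.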

[2] = molecular target: T1, Squalene synthase ERG9 (Saccharomyces cerevisiae (strain ATCC 204508 / S288c) (Baker's yeast)); assay: Inhibition of Baker's yeast squalene synthetase assessed as incorporation of [1-3H]farnesyl pyrophosphate into squalene up to 20 uM after 2 mins by liquid scintillation spectrometer analysis; procedure, shortened: as §1
[3] = molecular target: T1, Squalene synthase ERG9 (Saccharomyces cerevisiae (strain ATCC 204508 / S288c) (Baker's yeast)); assay: Inhibition of Baker's yeast squalene synthetase using [1-3H]farnesyl pyrophosphate as substrate at 4 uM preincubated for up to 5 hrs before substrate addition by liquid scintillation spectrometer analysis
[4] = molecular target: T1, Squalene synthase ERG9 (Saccharomyces cerevisiae (strain ATCC 204508 / S288c) (Baker's yeast)); assay: Inhibition of Baker's yeast squalene synthetase assessed as incorporation of [1-3H]farnesyl pyrophosphate into squalene at 2 to 6 uM after 2 mins by liquid scintillation spectrometer analysis; procedure, shortened: as §1
[5] = molecular target: T1, Squalene synthase ERG9 (Saccharomyces cerevisiae (strain ATCC 204508 / S288c) (Baker's yeast)); assay: Mixed type inhibition of Baker's yeast squalene synthetase using [1-3H]farnesyl pyrophosphate as substrate by Lineweaver-Burk graphic analysis; procedure, shortened: as §1

| SMILES | inhibition [1] | inhibition [2] | inhibition [3] | inhibition [4] | inhibition [5] |
| --- | --- | --- | --- | --- | --- |
| CC(C)=CCC/C(C)=C/CC/C=C(/I)COP(=O)(O)OP(=O)(O)O | Active | inactive | Active |  |  |
| CC(C)=CCC/C(C)=C/CC/C(C)=C(\C)COP(=O)(O)OP(=O)(O)O |  | inactive |  | Active |  |
| CC(C)=CCC/C(C)=C/CC/C=C/COP(=O)(O)OP(=O)(O)O |  | inactive | Active |  | Active |
| CSC(C/C=C(\C)CCC=C(C)C)/C(C)=C/COP(=O)(O)OP(=O)(O)O (stereo not given) | Active | inactive | Active |  |  |
| CC(C)=CCC/C(C)=C/CC/C(I)=C\COP(=O)(O)OP(=O)(O)O | Active | inactive | Active |  |  |
| CC(C)=CCC/C(C)=C/CC/C(C)=C/COP(=O)(O)OP(=O)(O)O |  |  |  | Active |  |

More lines, now with the values ahead:

| inhibition [1] | inhibition [2] | inhibition [3] | inhibition [4] | inhibition [5] | SMILES |
| --- | --- | --- | --- | --- | --- |
| Active | inactive |  |  |  | C/C(=C\COP(=O)(O)OP(=O)(O)O)CCCC(C)CCCC(C)C (stereo not given) |
| Active | inactive |  |  |  | C/C(=C\COP(=O)(O)OP(=O)(O)O)CCCC(C)CCCC(C)CCCC(C)C (mixture of isomers) |
| Active | inactive |  | Active |  | CC(C)=CCC/C(C)=C/COP(=O)(O)OP(=O)(O)O |
|  | inactive | Active |  | Active | CC(C)=CCC/C(C)=C/CCC#CCOP(=O)(O)OP(=O)(O)O |
| Active | inactive |  |  |  | CC(C)CCCC(C)CCCC(C)CCOP(=O)(O)OP(=O)(O)O (stereo not given) |
| Active | inactive |  | Active |  | CC/C(=C\COP(=O)(O)OP(=O)(O)O)CC/C=C(\C)CCC=C(C)C |
